Data on nine molecules can be found in ChEMBL document CHEMBL1132214, “Synthesis, mode of action, and biological activities of rebeccamycin bromo derivatives” (J Med Chem, 1999).

As a reminder, the CC50 is the concentration that lowers cell viability or growth by half. By IC50 is commonly meant the midpoint of a concentration-inhibition curve. Read a low IC50 as greater potency.

In brackets after ≈: the same amount, converted by molar mass. Some results are limits rather than exact numbers.

Assay [1] concerns P388. As to the kind of experiment: (§1) Ratio of IC50 of p388 and p388CPT5 cell lines. In kind it is functional, Mus musculus. In short, it runs like this:
(§2)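 Murine P388 leukaemia cells and camptothecin-resistant P388CPT5 cells were exposed to graded drug concentrations for 96 h at 37 °C. Viability was read by neutral red staining and the 50% growth-inhibitory concentration (IC50) taken for each line. The resistance ratio is IC50(P388CPT5)/IC50(P388).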

Assay [2] has as its system P388. Put plainly: Compound was tested for drug bound to whole cells (P388 leukemia) before centrifugation at 320 nm. In kind it is functional, Mus musculus. The method, boiled down: (§3)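 Exponentially growing P388 cells (1.5 × 10^6 per mL) incubated with drug, usually 100 µM, for 30 min at 37 °C. Excitation 320 nm, emission 400–600 nm. Whole-cell spectrum read before centrifugation. Pellet spectrum read after one HBSS wash and resuspension in drug-free buffer. Intensities expressed relative to free rebeccamycin; fraction change is whole-cell versus free drug.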

In assay [3] the test system is P388. As to the kind of experiment: Compound was tested for drug bound to cell pellet (P388 leukemia) after centrifugation at 320 nm. The format is functional, Mus musculus. In short, it runs like this: as §3
Assay [4] relates to P388. Put plainly: Fraction change in percent is observed. The format is functional, Mus musculus. The method, boiled down:
as §3

Assay [5] deals with CEM-SS. As to the kind of experiment: Selective Index of against HIV -I Lai infected CEM-SS cells. The format is functional, Homo sapiens. In short, it runs like this:
(§4)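 CEM-SS cells kept at 37 °C, 5% CO2 in RPMI 1640 with 10% decomplemented FBS, infected with HIV-1 Lai. Antiviral IC50 from reverse transcriptase activity of virus particles released into the medium. Cytotoxicity (CC50) measured in parallel. Selectivity index = CC50/IC50.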

Assay [6] concerns CEM-SS. Put plainly: The cytotoxicity was evaluated in HIV -I Lai infected CEM-SS cells. In kind it is functional. Conditions: Homo sapiens. The method, boiled down:
as §4

Assay [7] deals with CEM-SS. Put plainly: Compound was tested for anti-HIV activity in HIV -I Lai infected CEM-SS cells. The format is functional, cell-based. Conditions: Homo sapiens. The method, boiled down: as §4
Assay [8] relates to P388. As to the kind of experiment: In vitro inhibitory concentration against murine P388 leukemia cell proliferation. The format is functional, cell-based. The conditions noted are these: Mus musculus. The method, boiled down: (§5)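 Murine P388 leukemia cells, or the camptothecin-resistant P388CPT5 subline, exposed 96 h at 37 °C to a range of drug concentrations. Viability scored by neutral red staining. IC50 taken as the concentration giving 50% growth inhibition.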

Assay [9] relates to P388CPT5. As to the kind of experiment: In vitro inhibitory concentration against murine P388CPT5 leukemia cell proliferation. In kind it is functional, cell-based. Conditions: Mus musculus. The method, boiled down:
as §5

Assay [10] can be described thus: as §1. In kind it is functional. The method, boiled down:
as §2

Assay [11] addresses T1, DNA topoisomerase 1 (Mus musculus) (UniProt Q04750).
T1 sequence (whole entry): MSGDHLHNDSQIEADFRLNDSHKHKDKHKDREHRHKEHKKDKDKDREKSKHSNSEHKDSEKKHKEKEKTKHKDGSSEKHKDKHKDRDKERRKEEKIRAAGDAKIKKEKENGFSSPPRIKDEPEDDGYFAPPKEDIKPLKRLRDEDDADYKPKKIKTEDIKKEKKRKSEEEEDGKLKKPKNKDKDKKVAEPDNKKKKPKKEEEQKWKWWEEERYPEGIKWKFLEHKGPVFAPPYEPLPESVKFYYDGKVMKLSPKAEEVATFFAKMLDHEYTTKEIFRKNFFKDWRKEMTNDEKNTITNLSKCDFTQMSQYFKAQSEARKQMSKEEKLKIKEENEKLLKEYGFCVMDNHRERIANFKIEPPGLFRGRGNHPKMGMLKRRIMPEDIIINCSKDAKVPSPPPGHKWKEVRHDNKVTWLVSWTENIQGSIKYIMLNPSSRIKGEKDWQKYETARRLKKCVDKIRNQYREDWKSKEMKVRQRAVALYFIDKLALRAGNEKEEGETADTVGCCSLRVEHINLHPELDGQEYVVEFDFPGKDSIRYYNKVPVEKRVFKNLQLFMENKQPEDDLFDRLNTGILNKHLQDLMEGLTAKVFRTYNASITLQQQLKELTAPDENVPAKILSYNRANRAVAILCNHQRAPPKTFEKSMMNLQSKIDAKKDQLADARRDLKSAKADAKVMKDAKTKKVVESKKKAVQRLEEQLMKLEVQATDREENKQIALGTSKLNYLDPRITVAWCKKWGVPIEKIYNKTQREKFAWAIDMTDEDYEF

Assay [12] has as its system DNA topoisomerase 1 (Bos taurus). Put plainly: Compound was tested for anti microbial activity against topoisomerase I.
Assay [13] relates to Bacillus cereus. Put plainly: Compound was tested for antimicrobial activity against a gram-positive bacterium Bacillus cereus. In kind it is functional. The method, boiled down: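 Bacillus cereus ATCC 14579 in Mueller-Hinton broth, pH 7.4, incubated 24 h at 27 °C. Compounds diluted in DMSO over 12 tubes spanning 100 to 0.05 µg/mL. MIC read from the dilution series.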

Consider `CO[C@H]1[C@H](O)[C@@H](O)[C@H](n2c3c(Cl)cccc3c3c4c(c5c6cccc(Cl)c6[nH]c5c32)C(=O)NC4=O)O[C@@H]1CO` [REBECCAMYCIN], for which, in assay [1], the Ratio is given as 8.5. Moreover, in assay [2], the “Whole-cell fluorescence relative to free drug” value came out at 1.29. For the same molecule, in assay [3], the Activity is given as 0.81. Besides, the Fraction change in assay [4] turned out to be 29%. The Selectivity index in assay [5] was 2 SI.

In assay [6], `CO[C@H]1[C@H](O)[C@@H](O)[C@H](n2c3c(Cl)cccc3c3c4c(c5c6cccc(Cl)c6[nH]c5c32)C(=O)N(C)C4=O)O[C@@H]1CO` displayed a CC50 of 8 µM. For the same molecule, in [5], the Selectivity index is 1.6. For the same molecule, the IC50 in [7] was determined as 4900 nM.

As for `CC[C@@]1(O)C(=O)OCc2c1cc1n(c2=O)Cc2cc3ccccc3nc2-1` [CAMPTOTHECIN], the IC50 was 32 nM in [8] and 2.8 µM in [9]. For the same molecule, the Ratio in assay [10] stood at 87.5. In assay [11], the MIC was found to be 86 nM (≈ 0.03 µg/mL).

`COC1C(CO)OC(n2c3ccc(Br)cc3c3c4c(c5c6cc(Br)ccc6[nH]c5c32)C(=O)NC4=O)C(O)C1O` (configuration not stated): in [1], the Ratio is listed as greater than 58. In addition, the “Whole-cell fluorescence relative to free drug” value in assay [2] was 0.15. The molecule also showed a CC50 in [6] of 0.34 µM. The molecule also showed an Activity in [3] of 0.08. Besides, the figures for the IC50 in [8], in [9] and in assay [7] were 260 nM, greater than 15 µM and 70 nM, respectively. Moreover, in [4], the Fraction change was 46%. The MIC was 150 nM (≈ 0.0989 µg/mL) in assay [12] and 19 µM (≈ 12.5 µg/mL) in [13]. The same molecule registered a Selectivity index in assay [5] of 4.8.

Turning to `COC1C(CO)OC(n2c3ccc(Br)cc3c3c4c(c5c6cc(Br)ccc6[nH]c5c32)C(=O)N(C)C4=O)C(O)C1O` (configuration not stated), the Ratio in assay [1] was greater than 3. In assay [2], the “Whole-cell fluorescence relative to free drug” value stood at 0.46. The CC50 in assay [6] amounted to 1.49 µM. This molecule also yielded an Activity in [3] of 0.24. Moreover, the IC50 in assay [8] was 4900 nM; in [9], greater than 15 µM; in [7], 1170 nM. Besides, in assay [4], the Fraction change is reported as 13%. Also, the figures for the MIC in assay [12] and in [13] were greater than 15000 nM and greater than 74 µM, respectively. Also, the Selectivity index in assay [5] came out at 1.3.

On to `CO[C@H]1[C@H](O)[C@@H](O)[C@H](n2c3ccc(Br)cc3c3c4c(c5c6cc(Br)ccc6[nH]c5c32)C(=O)OC4=O)O[C@@H]1CO`, for which the Ratio in assay [1] came out at 8.3. Also, the Selectivity index in [5] worked out at 1.9.

Consider `CO[C@H]1[C@H](O)[C@@H](O)[C@H](n2c3ccccc3c3c4c(c5c6ccccc6[nH]c5c32)C(=O)NC4=O)O[C@@H]1CO`, for which the Ratio in [1] is greater than 28. Besides, the “Whole-cell fluorescence relative to free drug” value in assay [2] came to 0.38. In addition, the Activity in [3] came out at 0.33. Moreover, the Fraction change in assay [4] is -26%. In [5], this molecule had a Selectivity index of 5.6.

`CO[C@H]1[C@H](O)[C@@H](O)[C@H](n2c3ccccc3c3c4c(c5c6ccccc6[nH]c5c32)C(=O)OC4=O)O[C@@H]1CO`: the Ratio in [1] is on record as greater than 3.1. The molecule further came in with a Selectivity index in assay [5] greater than 1.98 SI.

Turning to `CO[C@H]1[C@H](O)[C@@H](O)[C@H](n2c3ccccc3c3c4c(c5c6ccccc6[nH]c5c32)C(=O)N(C)C4=O)O[C@@H]1CO`, the 50% cytotoxic concentration (CC50) in [6] amounted to 7.9 µM. Moreover, the IC50 in [8] turned out to be 670 nM; in assay [7], 4000 nM. For the same molecule, the Selectivity index in assay [5] was determined as 2.
